# Test results as given in ChEMBL document CHEMBL1649316, “Using population pharmacokinetics to determine gentamicin dosing during extended daily diafiltration in critically ill patients with acute kidney injury” (Antimicrob Agents Chemother, 2010).
# Tests used:
# Format in all cases: ADME, organism-based
# Homo sapiens [1] = assay: AUC (0 to 24 hrs) in critically ill patient with acute kidney injury at 5 mg/kg, iv administered every 24 hrs; parameters: time < 24 hr, dose 5 mg/kg, route intravenous; settings: in vivo
# Method in brief: (§1)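 Monte Carlo simulation in NONMEM from the final covariate population model. 1,000 simulated subjects per regimen, modelled on a person (70 kg, BMI 23.6 kg/m²). Weight-based doses were given at EDD-f start or 30 min, 1 h, 2 h or 4 h before a 10-h EDD-f session, every 24 h or every 48 h. Targets were Cmax and AUC0-24, assuming an MIC of 1 mg/liter.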
# Homo sapiens [2] = assay: AUC (0 to 24 hrs) in critically ill patient with acute kidney injury at 4 mg/kg, iv administered as 30 mins infusion; parameters: time < 24 hr, dose 4 mg/kg, route intravenous; settings: in vivo; method in brief: as §1
# Homo sapiens [3] = assay: Cmax in critically ill patient with acute kidney injury at 5 mg/kg, iv administered as 1 hr infusion; parameters: dose 5 mg/kg, route intravenous; settings: in vivo; method in brief: as §1
# Homo sapiens [4] = assay: Clearance in iv dosed critically ill patient with acute kidney injury during extended daily diafiltration; settings: in vivo
# Method in brief: (§2)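 Patients were 14 critically ill adults with AKI on EDD-f, 28 doses in total. Gentamicin was given as a 30-min central venous infusion. Arterial plasma was sampled predose and at 15, 30, 60, 120, 180, 300, 480 and 600 min, plus samples between EDD-f sessions. Plasma levels were measured by Synchron LX assay (LOD 0.3 mg/liter). A two-compartment NONMEM model (FOCE with interaction) was fitted with EDD-f as a covariate.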
# Homo sapiens [5] = assay: Cmax in critically ill patient with acute kidney injury at 4 mg/kg, iv administered as 30 mins infusion; parameters: dose 4 mg/kg, route intravenous; settings: in vivo, 0.5 h; method in brief: as §1
# Homo sapiens [6] = assay: Half life in iv dosed critically ill patient with acute kidney injury; settings: in vivo; method in brief: as §2
# Homo sapiens [7] = assay: Cmax in critically ill patient with acute kidney injury at 6 mg/kg, iv administered every 48 hrs; parameters: dose 6 mg/kg, route intravenous; settings: in vivo; method in brief: as §1
# Homo sapiens [8] = assay: Cmax in critically ill patient with acute kidney injury at 5 mg/kg, iv administered every 24 hrs; parameters: dose 5 mg/kg, route intravenous; settings: in vivo; method in brief: as §1
# Homo sapiens [9] = assay: AUC (0 to 24 hrs) in critically ill patient with acute kidney injury at 5 mg/kg, iv administered as 1 hr infusion; parameters: dose 5 mg/kg, route intravenous; settings: in vivo; method in brief: as §1
# Homo sapiens [10] = assay: Clearance iv dosed in critically ill patient with acute kidney injury; settings: in vivo; method in brief: as §2
# Homo sapiens [11] = assay: Half life in iv dosed critically ill patient with acute kidney injury during extended daily diafiltration; settings: in vivo; method in brief: as §2
# Homo sapiens [12] = assay: AUC (0 to 24 hrs) in critically ill patient with acute kidney injury at 6 mg/kg, iv administered every 48 hrs; parameters: time < 24 hr, dose 6 mg/kg, route intravenous; settings: in vivo; method in brief: as §1
sequence,measurement,setting,value
GENTAMICIN,AUC,Homo sapiens [1],135.7 mg·h/L
same,AUC,Homo sapiens [2],70 mg·h/L
same,Cmax,Homo sapiens [3],> 10 mg/L
same,CL,Homo sapiens [4],2.54 L/h
same,AUC,Homo sapiens [5],70 mg·h/L
same,t1/2,Homo sapiens [6],153.4 h
same,Cmax,Homo sapiens [7],> 10 mg/L
same,Cmax,Homo sapiens [8],> 10 mg/L
same,Cmax,Homo sapiens [9],> 10 mg/L
same,CL,Homo sapiens [10],0.23 L/h
same,t1/2,Homo sapiens [11],13.8 h
same,AUC,Homo sapiens [12],88.7 mg·h/L
